SMILES strings stand for the structures.

The nature of experiment [1]: Antiinflammatory activity in FMLP/CB activated human neutrophils assessed as inhibition of elastase release at 10 uM. In kind it is functional. The conditions noted are these: Neutrophil. The method in brief: (§1)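 Neutrophils from healthy donor blood (dextran sedimentation, Ficoll 1.077 g/mL, hypotonic lysis), held in Ca2+-free HBSS pH 7.4 at 4 °C. Cells (6 × 10^5/mL) with MeO-Suc-Ala-Ala-Pro-Val-p-nitroanilide 100 μM, equilibrated 37 °C 2 min, drug or 0.1% DMSO 5 min, then 100 nM FMLP plus 0.5 μg/mL cytochalasin B. A405 monitored continuously; expressed relative to drug-free activated control; n = 3−4.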

A short description of experiment [2]: Antiinflammatory activity in FMLP/CB activated human neutrophils assessed as inhibition of superoxide generation by ferricytochrome c reduction based spectrophotometry. Format: functional, cell-based, Neutrophil. The method in brief:
(§2)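 Human donor neutrophils (6 × 10^5 cells/mL) with 0.5 mg/mL ferricytochrome c and 1 mM Ca2+, equilibrated 37 °C 2 min, then drug or 0.1% DMSO vehicle 5 min. Activated with 100 nM FMLP after 1 μg/mL cytochalasin B preincubation, 3 min. A550 followed continuously with stirring. Superoxide from SOD (100 U/mL)-inhibitable difference, ε = 21.1/mM/10 mm; n = 3−4.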

A short description of experiment [3]: Antiinflammatory activity in FMLP/CB activated human neutrophils assessed as inhibition of elastase release. In kind it is functional, cell-based, Neutrophil. In a few lines: as §1
Experiment [4] is described as follows: Antiinflammatory activity in FMLP/CB activated human neutrophils assessed as inhibition of superoxide generation at 10 uM by ferricytochrome c reduction based spectrophotometry. In kind it is functional. Particulars: Neutrophil. In a few lines: as §2
The mark [5] stands for this setting: Homo sapiens, Neutrophil, read-out: IC50.

In the case of `C=C1C(=O)[C@]23C[C@@H]1CC[C@H]2[C@]1(C)CCC[C@](C)(CO)[C@H]1C[C@@H]3O`, the inhibition (in general, the change of the read-out against control, counted positive when it falls) at 10 µM in experiment [1] was determined as 45.8%. Further, the IC50 (commonly the concentration that gives 50% inhibition) in experiment [2] (setting [5]) worked out at 3.95 µM. With `C=C1C(=O)[C@@]23[C@@H]4CC5=C(C(=O)CC5(C)C)[C@@](C)(O4)[C@@H]2CC[C@@H]1[C@H]3O` [CROTONKINENSIN A], the values for the IC50 in experiment [3] (setting [5]) and in experiment [2] (setting [5]) were 1.63 µM and 2.06 µM, respectively. Consider `C=C1C(=O)[C@@]23[C@H](O)C[C@@H]4C(C)(C)CCC[C@@]4(C)[C@@H]2CC[C@@H]1[C@H]3O`, for which the IC50 in experiment [3] (setting [5]) came to 3.22 µM; in experiment [2] (setting [5]), 1.96 µM.

Regarding `CC(=O)OC[C@@]1(C)CCC[C@]2(C)[C@@H]1CC[C@]13C=C(C(=O)O)[C@H](C[C@H](OC(C)=O)[C@H]12)C3` [CROTONKININ D], the inhibition at 10 µM in experiment [1] was 20.3%. In experiment [2] (setting [5]), the IC50 is 2.93 µM. `C=C1C(=O)[C@@]23[C@H](O)C[C@@H]4C(C)(C)CCC[C@@]4(C)[C@@H]2CC[C@H]1[C@H]3OC(C)=O`: the IC50 was 2.36 µM in experiment [3] (setting [5]) and 1.12 µM in experiment [2] (setting [5]). Regarding `C=C1C(=O)[C@@]23[C@H](O)C[C@@H]4[C@@](C)(COC(C)=O)CCC[C@@]4(C)[C@@H]2CC[C@@H]1[C@H]3O`, the inhibition at 10 µM worked out at 20.1% in experiment [1] and 19% in experiment [4]. `C=C1C(=O)[C@]23C[C@@H]1CC[C@H]2[C@]1(C)CCCC(C)(C)[C@H]1C[C@@H]3O`: the IC50 in experiment [3] (setting [5]) was 2.23 µM; in experiment [2] (setting [5]), 1.74 µM. Take `C=C1C[C@@]23CC[C@H]4[C@@](C)(CCC[C@]4(C)C(=O)O)[C@@H]2[C@H](OC(C)=O)C[C@H]1C3`: the IC50 was 2.58 µM in experiment [3] (setting [5]) and 4.12 µM in experiment [2] (setting [5]). Regarding `C=C1C(=O)[C@]23C[C@H]1CC[C@H]2[C@]1(C)CCC[C@](C)(COC(C)=O)[C@H]1C[C@H]3O`, the IC50 was 2.64 µM in experiment [3] (setting [5]) and 1.55 µM in experiment [2] (setting [5]).

As to `C=C1C(=O)[C@@]23CC[C@@H]4[C@@](C)(CO)CCC[C@@]4(C)[C@@H]2CC[C@@H]1C3`, the inhibition at 10 µM is 18% in experiment [1] and 29.9% in experiment [4]. Consider `COCC1C(=O)[C@]23C[C@H]1CC[C@H]2[C@]1(C)CCC[C@](C)(COC(C)=O)[C@H]1C[C@H]3O` (stereo partly specified) [CROTONKININ G], for which the inhibition at 10 µM in experiment [1] stood at 11.1%. The IC50 in experiment [2] (setting [5]) came to 4.29 µM. With `C=C1C(=O)[C@]23C[C@H]1CC[C@H]2[C@]1(C)CCC[C@](C)(COC(C)=O)[C@H]1C[C@H]3OC(C)=O` [CROTONKININ F], the values for the IC50 in experiment [3] (setting [5]) and in experiment [2] (setting [5]) were 4.44 µM and 2.88 µM, respectively. On to `CC(=O)O[C@H]1C[C@@H]2C[C@]3(C=C2C=O)CC[C@H]2[C@@](C)(CCC[C@]2(C)C(=O)O)[C@H]13` [CROTONKININ C], for which the inhibition at 10 µM in experiment [1] was found to be 41.8%. Besides, in experiment [2] (setting [5]), the IC50 was determined as 4.96 µM. For `CC(=O)O[C@@H]1C[C@@H]2C[C@@]3(C=C2C=O)CC[C@H]2[C@](C)(CO)CCC[C@]2(C)[C@@H]13` [CROTONKININ B], the IC50 stood at 4.38 µM in experiment [3] (setting [5]) and 3.2 µM in experiment [2] (setting [5]). Taken in the same sequence, the figures for `C=C1C(=O)[C@@]23CC[C@H]4[C@@](C)(CCC[C@]4(C)C(=O)O)[C@@H]2CC[C@H]1C3` were 5.56 µM and 3.27 µM.

As to `C=C1C(=O)[C@@]23CC[C@@H]4[C@@](C)(COC(C)=O)CCC[C@@]4(C)[C@@H]2[C@@H](OC(C)=O)C[C@@H]1C3` [CROTONKININ E], the figures for the IC50 in experiment [3] (setting [5]) and in experiment [2] (setting [5]) were 4.66 µM and 3.11 µM, respectively.

Regarding `CC(=O)OC[C@@]1(C)CCC[C@]2(C)[C@@H]1CC[C@]13CC(=O)[C@H](C[C@H](OC(C)=O)[C@H]12)C3` [CROTONKININ J], in experiment [1], the inhibition at 10 µM came out at 48.8%. In addition, the IC50 in experiment [2] (setting [5]) is 4.76 µM. As for `CC(=O)OC[C@@]1(C)CCC[C@]2(C)[C@@H]1C[C@H](O)[C@@]13C[C@@H](CC[C@@H]21)[C@H](C)C3=O`, the results for the inhibition at 10 µM in experiment [1] and in experiment [4] were -0.19% and 40.4%, respectively. Taken in the same sequence, the figures for `C=C1C(=O)[C@@]23CC[C@@H]4C(C)(C)CCC[C@@]4(C)[C@@H]2CC[C@H]1[C@H]3O` were 3.64% and 33.6%. Taken in the same sequence, the figures for `C=C1C[C@]23C(=O)C[C@H]4C(C)(C)CCC[C@]4(C)[C@H]2CC[C@H]1[C@@H]3O` [CROTONKININ A] were -9.32% and 1.65%. Consider `C=C1C(=O)[C@]23C[C@@H]1C[C@@H](OC(C)=O)[C@H]2[C@]1(C)CCC[C@](C)(COC(C)=O)[C@H]1C[C@@H]3O`, for which the IC50 in experiment [3] (setting [5]) was determined as 1.65 µM; in experiment [2] (setting [5]), 1.33 µM. Turning to `C=C1C[C@]23C[C@@H]1CC[C@H]2[C@]1(C)CCC[C@](C)(COC(C)=O)[C@H]1C[C@H]3O`, the IC50 entry in experiment [3] (neutrophil) and in experiment [2] (neutrophil) was “ND(Insoluble)” in each case. On to `C=C1C(=O)[C@@]23[C@H](O)C[C@@H]4C(C)(C)CC[C@@H](OC(C)=O)[C@@]4(C)[C@@H]2CC[C@@H]1[C@H]3O`, for which the results for the IC50 in experiment [3] (setting [5]) and in experiment [2] (setting [5]) were 2.48 µM and 1.94 µM, respectively.

On to `c1ccc2c(c1)[I+]c1ccccc1-2` [DIPHENYLENEIODONIUM], for which, in experiment [2] (setting [5]), the IC50 turned out to be 0.93 µM. Take `CC(=O)OC[C@@]1(C)CCC[C@]2(C)[C@@H]1CC[C@@]13C[C@@H](C[C@H](O)[C@H]12)C(C)(O)C3` (stereo partly specified) [CROTONKININ H]: the inhibition at 10 µM in experiment [1] is 23.3%; in experiment [4], -10.9%. Regarding `C=C1C(=O)[C@@]23CC[C@@H]4[C@@](C)(COC(C)=O)CCC[C@@]4(C)[C@@H]2CC[C@@H]1C3`, the IC50 came to 0.24 µM in experiment [3] (setting [5]) and 0.13 µM in experiment [2] (setting [5]).
